Columns and labels:
[1] = Inhibition of HIV NL4-3 recombinant histidine-tagged integrase strand transfer activity expressed in Escherichia coli BL21 (DE3); set-up: species or system Human immunodeficiency virus
[2] = Inhibition of HIV NL4-3 recombinant histidine-tagged integrase 3'-end processing activity expressed in Escherichia coli BL21 (DE3); set-up: species or system Human immunodeficiency virus
Method in brief: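 N-terminal 6-His-tagged HIV-1 NL4-3 IN expressed in E. coli BL21 DE3 pLysS, Ni2+ affinity purified (>95%), stored at -80 °C. The 32P-labeled blunt-end V1/V2 duplex mimicking the viral LTR was incubated with IN and increasing compound concentrations at 37 °C for 1 h, in triplicate. Products were resolved by denaturing PAGE and quantified by phosphorimager. 3'-processing was read as the 21mer to 19mer conversion.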

MT2 = assay: Cytotoxicity against human MT2 cells assessed as concentration required to 5% inhibition of cell growth relative to control; assay type: cell-based
Method in brief: (§1)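 MT-2 cells were grown in RPMI-1640 without antibiotics and exposed to compound. CT50 and CT5 are the concentrations inhibiting cellular replication by 50% and 5% relative to untreated control; CT5 corresponds to 95% viable cells. Values are the mean of triplicate assays with SD.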

[3] = tested on: Human immunodeficiency virus; assay: Antiviral activity against HIV LAI infected in human MT2 cells assessed as protection against virus-induced cytopathic effect; assay type: functional, organism-based; conditions: Human immunodeficiency virus 1, LAI
Method in brief: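 MT-2 cells were cultured in RPMI-1640 without antibiotics and infected with HIV LAI. EC50 is the concentration protecting 50% of cells from virus-induced cytopathic effect. Values are the mean of triplicate assays with SD.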

[4] = Cytotoxicity against human MT2 cells assessed as concentration required to 50% inhibition of cell growth relative to control; assay type: cell-based; conditions: read-out: Activity; method in brief: as §1
[5] = Therapeutic index, ratio of CT50 for human MT2 cells to EC50 for HIV LAI; assay type: cell-based; conditions: read-out: TI

IC50 [1]	IC50 [2]	EC50 [3]	SMILES	Activity (MT2)	CC50 [4]	selectivity ratio [5]
130 nM	120 nM	> 51000 nM	O=C(/C=C/c1ccc(O)c(O)c1)Nc1cc(NC(=O)/C=C/c2ccc(O)c(O)c2)cc(C(=O)/C=C(\O)C(=O)O)c1	> 50.7 µM	> 50700 nM	
440 nM	340 nM	330 nM	O=C(/C=C/c1ccc(O)c(O)c1)O[C@@H](c1nnn[nH]1)[C@@H](OC(=O)/C=C/c1ccc(O)c(O)c1)c1nnn[nH]1	28.4 µM	422000 nM	> 350
1380 nM	1820 nM	> 54000 nM	COC(=O)/C(O)=C/C(=O)c1ccc(NC(=O)/C=C/c2ccc(O)c(O)c2)cc1	12.4 µM	39500 nM	
74200 nM	136000 nM	> 90500 nM	O=C(O[C@@H](C(=O)O)[C@@H](OC(=O)c1cccn1Cc1ccc(F)cc1)C(=O)O)c1cccn1Cc1ccc(F)cc1	28.7 µM	374000 nM	
47300 nM	277000 nM	> 170000 nM	O=C(O[C@@H](C(=O)O)[C@@H](O)C(=O)O)c1cccn1Cc1ccc(F)cc1	60.8 µM	792000 nM	
2550 nM	2280 nM	> 37500 nM	O=C(/C=C/c1ccc(O)c(O)c1)Nc1ccccc1C(=O)/C=C(\O)C(=O)O	23.3 µM	53000 nM	
360 nM	110 nM	> 34000 nM	O=C(/C=C/c1ccc(O)c(O)c1)Nc1cccc(C(=O)/C=C(\O)C(=O)O)c1	20.4 µM	52800 nM	
1270 nM	4050 nM	110000 nM	O=C(/C=C/c1ccc(O)c(O)c1)O[C@@H](C(=O)O)[C@@H](OC(=O)c1cccn1Cc1ccc(F)cc1)C(=O)O	41.8 µM	399000 nM	
120 nM	140 nM	850 nM	O=C(/C=C/c1ccc(O)c(O)c1)OCC(OC(=O)/C=C/c1ccc(O)c(O)c1)c1nnn[nH]1 (racemic)	> 42.5 µM	> 42500 nM	
1130 nM	470 nM	> 67000 nM	O=C(O)/C(O)=C/C(=O)c1ccc(O)c(O)c1	67 µM	178000 nM	
350 nM	400 nM	> 16900 nM	O=C(/C=C/c1ccc(O)c(O)c1)Nc1ccc(C(=O)/C=C(\O)C(=O)O)cc1	26.1 µM	47200 nM	
140 nM	13000 nM	400 nM	O=C(O)C(=O)CC(=O)c1cccn1Cc1ccc(F)cc1	> 69.3 µM	> 69300 nM	
270 nM	210 nM	420 nM	NC(=O)[C@H](OC(=O)/C=C/c1ccc(O)c(O)c1)[C@@H](OC(=O)/C=C/c1ccc(O)c(O)c1)c1nnn[nH]1	5.7 µM	31900 nM	> 350
270 nM	220 nM	810 nM	O=C(/C=C/c1ccc(O)c(O)c1)O[C@@H](C(=O)O)[C@@H](OC(=O)/C=C/c1ccc(O)c(O)c1)C(=O)O [CICHORIC ACID]	41 µM	124000 nM	
630 nM	750 nM	> 48000 nM	COC(=O)/C(O)=C/C(=O)c1cc(NC(=O)/C=C/c2ccc(O)c(O)c2)cc(NC(=O)/C=C/c2ccc(O)c(O)c2)c1	> 47.7 µM	> 47700 nM	
810 nM	1100 nM	> 36000 nM	O=C(/C=C(\O)C(=O)O)/C=C/c1ccc(O)c(O)c1	32 µM	80000 nM	
6080 nM	19100 nM	80500 nM	O=C(/C=C/c1ccc(O)c(O)c1)O[C@@H](C(=O)O)[C@@H](O)C(=O)O [CAFTARIC ACID]	49.6 µM	325000 nM	
210 nM	390 nM	60 nM	O=C(/C=C/c1cc(O)c(O)c(O)c1)OC(c1nnn[nH]1)C(OC(=O)/C=C/c1cc(O)c(O)c(O)c1)c1nnn[nH]1 (single isomer, unassigned)	11.3 µM	48900 nM	> 350
1890 nM	2810 nM	> 36000 nM	COC(=O)/C(O)=C/C(=O)c1ccc(O)c(O)c1	36 µM	182000 nM	

From ChEMBL document CHEMBL1275394, “Design, synthesis, and biological evaluation of novel hybrid dicaffeoyltartaric/diketo acid and tetrazole-substituted L-chicoric acid analogue inhibitors of human immunodeficiency virus type 1 integrase” (J Med Chem, 2010)
